Assay outcomes deposited in PubChem BioAssay by several laboratories.
PERK inhibitor – inhibitors of human PERK kinase; CHO PERK-DD fusion, SEAP luminescence translation reporter; hit rate 0.17% among 220,000; AID 1416; inhibition, % at 5.6 µM;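 active means inhibition above the mean inhibition of all tested compounds plus 3 SD, set separately per screening campaign, cut at about 2.9% in these data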;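 further: PERK kinase domain activated by AP20187 dimerizer at 100 nM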
RanGTP-Imp inh – inhibitors of RanGTP-importin-beta interaction, primary screen, biochemical, FRET, CFP-Ran, YFP-importin-beta, homogeneous; cell-free CFP-Ran/YFP-importin-beta FRET ratio; inhibition, % (test concentration not listed); hit rate 1.1% among 300,000;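 active means more than half of the replicate wells show a fall in the fluorescence ratio signal beyond about 16%, limit read from the data, passing the limit was not always enough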
Hck-Nef inh – blocks Nef-activated human Hck kinase; P08631; Recombinant Hck-YEEI plus Nef, Z-Lyte FRET kinase assay; inhibition, % at 20 µM; hit rate 0.68% among 220,000;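 active means Hck-Nef kinase inhibition above about 50%, limit read from the data; inactive means inhibition below that limit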
Target sequence (P08631 whole entry, looked up): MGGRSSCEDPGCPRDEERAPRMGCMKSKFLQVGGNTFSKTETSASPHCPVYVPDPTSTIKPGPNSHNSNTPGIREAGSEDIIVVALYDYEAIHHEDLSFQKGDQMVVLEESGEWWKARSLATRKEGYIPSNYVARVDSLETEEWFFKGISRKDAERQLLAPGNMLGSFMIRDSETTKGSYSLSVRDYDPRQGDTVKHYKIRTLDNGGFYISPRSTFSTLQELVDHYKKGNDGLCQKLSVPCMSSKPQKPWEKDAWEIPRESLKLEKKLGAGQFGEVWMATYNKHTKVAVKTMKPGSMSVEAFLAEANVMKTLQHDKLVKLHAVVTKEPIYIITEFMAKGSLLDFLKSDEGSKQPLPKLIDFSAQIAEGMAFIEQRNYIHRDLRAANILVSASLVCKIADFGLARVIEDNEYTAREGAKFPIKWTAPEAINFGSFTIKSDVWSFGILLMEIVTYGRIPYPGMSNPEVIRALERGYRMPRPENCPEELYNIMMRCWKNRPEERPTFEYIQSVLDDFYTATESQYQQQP
Runt-CBFb FRET – Runt domain-CBFb interaction inhibition. Q01196+Q13951. Cerulean-Runt/Venus-CBFb FRET ratio 530/480, 1 h. inhibition, % at 20 µM. hit rate 0.46% among 220,000. AID 1496;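 active means inhibition over about 50% at 20 µM in the single-dose screen, limit read from the data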
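Measured by: fluorescence energy transfer, 422 nm excitation, 530/480 nm emission; Assay system: Cerulean-Runt domain; Medium: Tris pH 7.5 buffer with BSA; Measure: loss of energy transfer signal; Controls: 5 µM unlabeled CBFb as full-inhibition high control; Incubation: protein complex preformed 1 h, compound exposure 1 h, room temperature, dark.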
Runt-SMMHC FRET – Runt domain-CBFb-SMMHC interaction inhibition; inhibition, % at 20 µM; hit rate 0.74% among 220,000; Q01196+Q13951; Cerulean-Runt/Venus-CBFb-SMMHC FRET ratio 530/480, 1 h;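 active means mean inhibition across duplicate retests at 20 µM reaching about 50%, limit read from the data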;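 further: inhibitors lower the FRET ratio by blocking Runt binding to CBFb-SMMHC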
eIF4E-4G inh – inhibitors of eIF4E and eIF4G interaction in translation initiation | TR-FRET eIF4E-eIF4GI(517-606) binding, 2 h | inhibition, % at 21.7 µM | hit rate 0.37% among 220,000 | AID 782;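 active means inhibition above about 30%, limit read from the data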
Hck Nef conf – confirmation of Hck-Nef kinase inhibitors | shares compounds with Hck-Nef inh | Recombinant Hck-YEEI:Nef, Z-Lyte FRET kinase assay | calls only at 10 µM | hit rate 28% among 1,300;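 active means average inhibition of at least 50%, with Z-scores no higher than 3 in both the phospho-tyrosine peptide and fluorescence counterscreens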
Hits are given with their value; . = inactive; / = not tested or not shown; + = active, no number. A selection: hits, their analogues and other compounds. The true share with any hit is near 2.2%.

SMILES	PERK inhibitor	RanGTP-Imp inh	Hck-Nef inh	Runt-CBFb FRET	Runt-SMMHC FRET	eIF4E-4G inh	Hck Nef conf
Cc1cccn2c(=O)c(/C=C(\C#N)S(=O)(=O)c3ccccc3)c(Oc3ccc(Cl)cc3)nc12	.	26.9	.	.	.	.	/
O=C(CC(=O)Nc1ccc(F)cc1)Nc1ccc(F)cc1	/	.	/	/	/	/	/
CC1(C)C=Cc2c(ccc(-c3coc4cc(O)ccc4c3=O)c2O)O1	/	.	/	/	/	/	/
Clc1cccc(Cl)c1CNc1ccc(N2CCCC2)cc1	.	.	71	.	.	.	.
O=C(/C=C/c1ccc(Br)o1)Nc1nnc(C2CC2)s1	.	.	57.2	.	.	.	+
Cc1cc(C)c2cc(CN(CCO)Cc3nnnn3Cc3ccccc3)c(=O)[nH]c2c1	.	.	85.1	.	.	.	.
O=C1COc2ccc(-c3csc(NCCc4ccccc4)n3)cc2N1	.	.	128	.	.	.	+
Cc1ccc(C(=O)CSc2nc3ccc(C(=O)NCCN4CCCCC4)cc3c(=O)[nH]2)cc1	/	.	.	.	.	.	/
COC(=O)c1nc(NC(=O)c2ccccc2Br)n[nH]1	.	/	.	.	.	.	/
CCCCOc1ccccc1C(=O)NCC(=O)O	.	.	.	.	.	.	/
COC(=O)C1=C(N)Oc2cc(C)n(CC3CCCO3)c(=O)c2C1c1ccccc1 (stereo not drawn)	.	.	.	.	.	.	/
COc1cccc(NC(=O)Cn2c(=O)n(-c3cc(OC)c(OC)c(OC)c3)c(=O)c3ccccc32)c1	.	.	124	.	.	.	.
CCOC(=O)CCn1c(=S)n(CCC(=O)OCC)c2ccccc21	.	.	.	.	.	.	/
Cc1cc(-c2cccc([N+](=O)[O-])c2)nc2ccc3ccccc3c12	.	.	.	.	.	.	/
Cc1ccc(OCC(=O)Nc2ccc(-c3nc4ncccc4o3)cc2)c(C)c1	.	.	105.6	.	.	.	.
Cc1ccc2nc(SCC(=O)Nc3c(C)n(C)n(-c4ccccc4)c3=O)[nH]c2c1	.	.	.	.	.	.	/
O=[N+]([O-])c1ccc(S(=O)(=O)N/N=C/c2ccco2)cc1	.	.	.	.	.	.	/
COCc1cc(C)[nH]c(=O)c1C#N	.	.	.	.	.	.	/
CCN(CC)c1ccc(-c2nn3c(-c4n[nH]c5c4CCC5)nnc3s2)cc1	.	.	61	.	.	.	.
CCSc1nc2c(c(=O)[nH]1)C(c1ccc(C)cc1)C1=C(CCCC1=O)N2 (stereo not drawn)	.	.	.	.	.	.	/
CC(OC(=O)c1cccc([N+](=O)[O-])c1)C(=O)NCc1ccc2c(c1)OCO2 (stereo not drawn)	/	.	/	/	/	/	/
COCc1cc(C)nc(OCC(=O)N/N=C/c2ccc(-c3cc([N+](=O)[O-])ccc3Cl)o2)c1C#N	.	.	93.2	/	.	.	.
CC(=O)Nc1ccc(/C=C/c2nc3ccccc3[nH]c2=O)cc1	/	.	/	/	/	/	/
COc1ccc(CNC(=O)CCNS(=O)(=O)c2cccc3nsnc23)cc1	.	.	154	.	.	.	.
COc1ccc(C(=O)Nc2ccccc2C(=O)NC(Cc2ccc(O)cc2)C(=O)NNC(=O)c2ccccc2Cl)cc1 (stereo not drawn)	.	.	65.8	.	.	.	.
CC(=O)Nc1cc(Cl)ccc1OS(=O)(=O)c1ccc(C)cc1	.	.	.	.	.	.	/
